# Test results taken from ChEMBL document CHEMBL4680183, “1,2,3-Triazole-Chalcone hybrids: Synthesis, in vitro cytotoxic activity and mechanistic investigation of apoptosis induction in multiple myeloma RPMI-8226” (Eur J Med Chem, 2020).
# What was measured:
# RPMI-8226 [1] = assay: Induction of ROS accumulation in human RPMI-8226 cells incubated for 2 hrs by ELISA (reference value: 26.06 +/- […]); assay type: functional
# Histone deacetylase 8 = target: T1, Histone deacetylase 8 (Homo sapiens, UniProt Q9BY41); assay: Inhibition of HDAC8 in human RPMI-8226 cells incubated for 2 hrs by ELISA; assay type: cell-based
# T1 sequence (Q9BY41 whole entry): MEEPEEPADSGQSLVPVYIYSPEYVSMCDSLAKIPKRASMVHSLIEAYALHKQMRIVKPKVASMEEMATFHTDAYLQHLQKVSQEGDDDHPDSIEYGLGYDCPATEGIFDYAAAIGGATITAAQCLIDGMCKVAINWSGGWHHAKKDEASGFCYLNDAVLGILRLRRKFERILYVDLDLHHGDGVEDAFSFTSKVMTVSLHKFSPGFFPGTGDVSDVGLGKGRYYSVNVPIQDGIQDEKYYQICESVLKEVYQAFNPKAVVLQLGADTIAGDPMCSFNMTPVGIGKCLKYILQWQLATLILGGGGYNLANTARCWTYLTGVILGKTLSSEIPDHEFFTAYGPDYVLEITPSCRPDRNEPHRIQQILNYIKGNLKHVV
# Procedure, shortened: (§1)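 Target levels measured by ELISA kits in RPMI-8226 cells. Cells were seeded and grown 24 h at 37 °C, then exposed 72 h to a semi-log series of concentrations. Sample was incubated 2 h at 37 °C, followed by detection reagents A and B (1 h each), TMB substrate and stop solution, with OD read at 450 nm. IC50 was taken from sigmoidal dose-response nonlinear regression of % activity.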
# Histone deacetylase 1 = Histone deacetylase 1 (Homo sapiens, UniProt Q13547); assay: Inhibition of HDAC1 in human RPMI-8226 cells incubated for 2 hrs by ELISA; assay type: cell-based; procedure, shortened: as §1
# Histone deacetylase 1, sequence (Q13547 whole entry): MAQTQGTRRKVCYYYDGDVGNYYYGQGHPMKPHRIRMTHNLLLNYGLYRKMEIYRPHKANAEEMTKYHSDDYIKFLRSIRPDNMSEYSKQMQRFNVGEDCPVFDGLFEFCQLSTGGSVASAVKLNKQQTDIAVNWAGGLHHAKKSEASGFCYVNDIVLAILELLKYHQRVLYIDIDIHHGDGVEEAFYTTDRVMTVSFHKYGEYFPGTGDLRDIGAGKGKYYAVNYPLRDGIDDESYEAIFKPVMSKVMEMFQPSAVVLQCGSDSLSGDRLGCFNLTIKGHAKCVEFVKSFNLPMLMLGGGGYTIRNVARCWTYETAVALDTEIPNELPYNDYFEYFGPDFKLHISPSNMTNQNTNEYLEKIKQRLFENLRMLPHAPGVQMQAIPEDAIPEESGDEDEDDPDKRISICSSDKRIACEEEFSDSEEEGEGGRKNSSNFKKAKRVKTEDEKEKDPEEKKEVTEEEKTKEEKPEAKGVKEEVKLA
# Histone deacetylase 3 = Histone deacetylase 3 (Homo sapiens, UniProt O15379); assay: Inhibition of HDAC3 in human RPMI-8226 cells incubated for 2 hrs by ELISA; assay type: cell-based; procedure, shortened: as §1
# Histone deacetylase 3, sequence (O15379 whole entry): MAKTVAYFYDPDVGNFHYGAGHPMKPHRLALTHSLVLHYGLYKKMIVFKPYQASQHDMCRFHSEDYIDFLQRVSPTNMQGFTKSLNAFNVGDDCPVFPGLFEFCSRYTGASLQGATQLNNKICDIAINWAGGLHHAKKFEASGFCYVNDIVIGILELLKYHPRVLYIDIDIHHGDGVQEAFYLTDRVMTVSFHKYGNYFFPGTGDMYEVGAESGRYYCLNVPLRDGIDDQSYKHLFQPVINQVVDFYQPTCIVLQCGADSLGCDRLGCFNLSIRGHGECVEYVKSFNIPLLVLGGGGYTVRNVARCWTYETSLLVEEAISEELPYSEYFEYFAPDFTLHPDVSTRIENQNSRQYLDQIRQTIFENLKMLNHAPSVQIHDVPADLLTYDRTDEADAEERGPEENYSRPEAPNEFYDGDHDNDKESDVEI
# Histone deacetylase 2 = Histone deacetylase 2 (Homo sapiens, UniProt Q92769); assay: Inhibition of HDAC2 in human RPMI-8226 cells incubated for 2 hrs by ELISA; assay type: cell-based; procedure, shortened: as §1
# Histone deacetylase 2, sequence (Q92769 whole entry): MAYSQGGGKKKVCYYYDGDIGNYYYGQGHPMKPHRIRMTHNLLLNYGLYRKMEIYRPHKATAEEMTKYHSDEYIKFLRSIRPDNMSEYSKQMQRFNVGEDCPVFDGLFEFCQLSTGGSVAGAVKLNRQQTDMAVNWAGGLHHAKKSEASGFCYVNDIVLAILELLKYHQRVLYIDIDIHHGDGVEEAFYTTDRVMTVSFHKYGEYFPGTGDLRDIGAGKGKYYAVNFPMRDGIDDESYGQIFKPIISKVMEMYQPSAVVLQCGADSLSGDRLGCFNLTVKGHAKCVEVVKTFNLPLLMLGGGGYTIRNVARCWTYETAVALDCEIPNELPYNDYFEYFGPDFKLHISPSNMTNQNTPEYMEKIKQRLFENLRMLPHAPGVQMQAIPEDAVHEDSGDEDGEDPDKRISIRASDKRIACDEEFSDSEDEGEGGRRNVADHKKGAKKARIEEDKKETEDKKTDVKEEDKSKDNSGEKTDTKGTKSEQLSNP
# RPMI-8226 [2] = assay: Induction of apoptosis in human RPMI-8226 cells assessed as BAX level incubated for 24 hrs by ELISA (reference value: 56 +/- […]); assay type: functional
# RPMI-8226 [3] = assay: Induction of apoptosis in human RPMI-8226 cells assessed as Caspase-3 level incubated for 24 hrs by ELISA (reference value: 35.3 pg/ml); assay type: functional
# RPMI-8226 [4] = assay: Induction of apoptosis in human RPMI-8226 cells assessed as Caspase-9 level incubated for 24 hrs by ELISA (reference value: 1.63 +/- […]); assay type: functional
# RPMI-8226 [5] = assay: Induction of apoptosis in human RPMI-8226 cells assessed as Caspase-7 level incubated for 24 hrs by ELISA (reference value: 0.359 +/- 0.016 ng/ml); assay type: functional
# RPMI-8226 [6] = assay: Induction of apoptosis in human RPMI-8226 cells assessed as Bcl-2 level incubated for 24 hrs by ELISA (reference value: 4.857 +/- […]); assay type: functional
# RPMI-8226 [7] = assay: Induction of apoptosis in human RPMI-8226 cells assessed as PARP-1 level incubated for 24 hrs by ELISA (reference value: 0.151 +/- […]); assay type: functional
# Tubulin = assay: Inhibition of Tubulin in human RPMI-8226 cells incubated for 2 hrs by ELISA; assay type: cell-based; procedure, shortened: as §1
# [8] = target: Epidermal growth factor receptor (Homo sapiens, UniProt P00533); assay: Inhibition of EGFR in human RPMI-8226 cells incubated for 2 hrs by ELISA; assay type: cell-based
# Epidermal growth factor receptor, sequence (P00533 whole entry): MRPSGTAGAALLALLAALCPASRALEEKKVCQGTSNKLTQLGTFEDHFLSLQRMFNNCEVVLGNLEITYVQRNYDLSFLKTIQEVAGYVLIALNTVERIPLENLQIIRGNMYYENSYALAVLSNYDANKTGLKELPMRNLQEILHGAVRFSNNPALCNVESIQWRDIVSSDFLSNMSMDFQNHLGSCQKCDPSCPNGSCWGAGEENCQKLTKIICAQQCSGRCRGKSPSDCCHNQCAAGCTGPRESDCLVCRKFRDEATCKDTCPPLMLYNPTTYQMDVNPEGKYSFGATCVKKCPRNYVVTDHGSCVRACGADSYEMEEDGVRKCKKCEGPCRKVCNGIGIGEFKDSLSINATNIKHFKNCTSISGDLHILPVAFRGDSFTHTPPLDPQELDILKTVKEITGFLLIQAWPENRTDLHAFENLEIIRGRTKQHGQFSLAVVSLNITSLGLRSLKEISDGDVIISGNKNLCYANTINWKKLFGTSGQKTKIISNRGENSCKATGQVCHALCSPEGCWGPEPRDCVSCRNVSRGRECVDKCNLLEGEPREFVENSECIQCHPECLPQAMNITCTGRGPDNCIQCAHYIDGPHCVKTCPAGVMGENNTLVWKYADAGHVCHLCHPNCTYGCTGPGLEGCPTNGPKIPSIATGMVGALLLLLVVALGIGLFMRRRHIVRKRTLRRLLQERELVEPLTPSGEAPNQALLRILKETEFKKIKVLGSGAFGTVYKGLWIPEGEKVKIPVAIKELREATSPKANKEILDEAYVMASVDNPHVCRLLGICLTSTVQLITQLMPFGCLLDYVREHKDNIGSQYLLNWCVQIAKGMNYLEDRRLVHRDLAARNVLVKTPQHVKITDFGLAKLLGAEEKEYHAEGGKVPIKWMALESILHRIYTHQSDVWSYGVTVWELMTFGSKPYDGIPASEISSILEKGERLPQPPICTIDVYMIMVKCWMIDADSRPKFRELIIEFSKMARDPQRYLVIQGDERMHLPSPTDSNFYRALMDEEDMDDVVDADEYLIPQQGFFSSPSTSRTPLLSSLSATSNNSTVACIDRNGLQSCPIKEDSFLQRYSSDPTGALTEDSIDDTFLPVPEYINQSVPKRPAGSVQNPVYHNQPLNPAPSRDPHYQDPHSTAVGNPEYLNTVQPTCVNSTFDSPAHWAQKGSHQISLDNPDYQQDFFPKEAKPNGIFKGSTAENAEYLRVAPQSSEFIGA
# [9] = target: Vascular endothelial growth factor receptor 2 (Homo sapiens, UniProt P35968); assay: Inhibition of VEGFR2 in human RPMI-8226 cells incubated for 2 hrs by ELISA; assay type: cell-based
# Vascular endothelial growth factor receptor 2, sequence (P35968 whole entry): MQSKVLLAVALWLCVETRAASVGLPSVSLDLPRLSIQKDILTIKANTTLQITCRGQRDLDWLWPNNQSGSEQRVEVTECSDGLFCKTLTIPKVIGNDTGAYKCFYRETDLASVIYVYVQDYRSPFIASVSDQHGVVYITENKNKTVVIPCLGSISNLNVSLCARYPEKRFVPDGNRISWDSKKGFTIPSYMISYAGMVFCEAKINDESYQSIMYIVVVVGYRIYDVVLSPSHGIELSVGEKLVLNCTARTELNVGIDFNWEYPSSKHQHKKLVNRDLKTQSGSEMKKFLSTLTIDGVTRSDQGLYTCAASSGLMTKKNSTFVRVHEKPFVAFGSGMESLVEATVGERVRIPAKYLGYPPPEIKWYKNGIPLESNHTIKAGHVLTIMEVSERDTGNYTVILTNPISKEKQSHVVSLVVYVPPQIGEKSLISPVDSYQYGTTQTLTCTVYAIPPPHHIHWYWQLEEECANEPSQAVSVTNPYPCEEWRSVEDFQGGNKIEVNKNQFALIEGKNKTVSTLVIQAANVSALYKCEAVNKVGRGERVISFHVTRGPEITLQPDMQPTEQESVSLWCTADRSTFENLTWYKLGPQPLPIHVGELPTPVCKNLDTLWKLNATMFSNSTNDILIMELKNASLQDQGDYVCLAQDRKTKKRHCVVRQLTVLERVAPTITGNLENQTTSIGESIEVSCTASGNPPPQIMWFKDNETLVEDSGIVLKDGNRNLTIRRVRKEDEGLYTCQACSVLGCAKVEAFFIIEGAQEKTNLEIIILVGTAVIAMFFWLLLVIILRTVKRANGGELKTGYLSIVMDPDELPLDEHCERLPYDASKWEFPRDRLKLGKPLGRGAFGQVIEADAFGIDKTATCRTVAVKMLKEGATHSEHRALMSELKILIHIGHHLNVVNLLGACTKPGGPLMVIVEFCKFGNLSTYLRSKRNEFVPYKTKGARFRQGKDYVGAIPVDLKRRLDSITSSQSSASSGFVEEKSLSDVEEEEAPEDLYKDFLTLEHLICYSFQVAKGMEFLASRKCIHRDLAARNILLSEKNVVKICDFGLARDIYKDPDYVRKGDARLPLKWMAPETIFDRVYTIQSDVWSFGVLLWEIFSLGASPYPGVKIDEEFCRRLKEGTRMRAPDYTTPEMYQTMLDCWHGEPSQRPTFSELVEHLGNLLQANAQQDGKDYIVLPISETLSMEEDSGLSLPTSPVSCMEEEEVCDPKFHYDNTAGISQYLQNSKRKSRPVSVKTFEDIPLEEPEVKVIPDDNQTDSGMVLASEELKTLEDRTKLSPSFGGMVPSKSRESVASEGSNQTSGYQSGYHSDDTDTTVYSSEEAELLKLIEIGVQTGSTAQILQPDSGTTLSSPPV
smiles,measurement,setting,value
COc1cc2ncnc(Nc3ccc(F)c(Cl)c3)c2cc1OCCCN1CCOCC1 [GEFITINIB],Activity,RPMI-8226 [1],80.92 pg/mL
CC(C)C[C@H](NC(=O)[C@H](Cc1ccccc1)NC(=O)c1cnccn1)B(O)O [BORTEZOMIB],IC50,Histone deacetylase 8,0.072 µM
same,IC50,Histone deacetylase 1,0.62 µM
same,IC50,Histone deacetylase 3,1.18 µM
same,IC50,Histone deacetylase 2,0.8 µM
CN[C@@H]1C[C@H]2O[C@@](C)([C@@H]1OC)n1c3ccccc3c3c4c(c5c6ccccc6n2c5c31)C(=O)NC4 [STAUROSPORINE],Activity,RPMI-8226 [2],336.16 pg/mL
same,Activity,RPMI-8226 [3],449.8 pg/mL
same,Activity,RPMI-8226 [4],24.97 ng/mL
same,Activity,RPMI-8226 [5],1.508 ng/mL
same,Activity,RPMI-8226 [6],0.4081 ng/mL
same,Activity,RPMI-8226 [7],0.245 ng/mL
COc1ccc(/C=C/C(=O)c2nnn(-c3ccc(Cl)cc3)c2C)cc1OC,IC50,Histone deacetylase 8,0.047 µM
same,IC50,Histone deacetylase 1,1.53 µM
same,IC50,Tubulin,0.00977 µM
same,IC50,Histone deacetylase 3,3 µM
same,IC50,[8],0.036 µM
same,IC50,[9],0.388 µM
same,IC50,Histone deacetylase 2,2.9 µM
